# Measurements: ChEMBL document CHEMBL3758073, “Synthesis and Biochemical Evaluation of 3-Phenoxy-1,4-diarylazetidin-2-ones as Tubulin-Targeting Antitumor Agents” (J Med Chem, 2016)
# The source made the active and inactive calls. No cut-off for these calls is given here.
# Key:
# MCF7 [1] = assay: Antiproliferative activity against human MCF7 cells assessed as cell viability pre-incubated for 24 hrs with CO2 followed by compound addition after 72 hrs by MTT assay; assay type: functional, cell-based
# In short: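 MCF-7 grown in Eagle's MEM with 10% FBS, 2 mM L-glutamine, penicillin/streptomycin and 1% non-essential amino acids. Cells seeded at 2.5 x 10⁴ cells/mL, 24 h at 37 °C, then dosed from ethanol stocks over 1 nM–100 µM (vehicle 1% v/v ethanol) for 72 h. MTT at 1 mg/mL final, 2 h in the dark, DMSO solubilisation. Viability set against untreated controls; IC50 is the mean of three experiments in triplicate.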
# MCF7 [2] = assay: Cytotoxicity against human MCF7 cells assessed as induction of cell death at 10 uM after 72 hrs by LDH assay; assay type: cell-based; details: mcf7, 72 h
# In short: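 Cell death in MCF-7 measured by LDH release. Seeding and dosing as for the MTT assay; after 72 h, lysis solution added to blank wells for 1 h to give 100% death. Supernatant mixed with substrate (INT to formazan) for 30 min at rt in the dark, then stopped and read at 490 nm. Percentage cell death reported at 10 μM; assays in triplicate.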
# MCF7 [3] = assay: Binding affinity to beta-Tubulin in human MCF7 cells assessed as inhibition of protein-EBI adduct formation at Cys239 and Cys354 at 10 uM pre-incubated for 2 hrs followed by EBI addition after 1.5 hrs by Western blot analysis; assay type: cell-based
# In short: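 MCF-7 seeded at 5×10^4 cells/well and incubated overnight. Treated 2 h with test agent at 10 μM or with vehicle (0.1% v/v ethanol), then with N,N'-ethylene-bis(iodoacetamide) for a further 1.5 h. Cells washed in ice-cold PBS and lysed in Laemmli buffer. SDS-PAGE, PVDF transfer and β-tubulin immunoblot to detect the faster-migrating β-tubulin–EBI adduct. Three independent experiments.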
# Tubulin (Sus scrofa) = Tubulin (Sus scrofa) (UniProt P02554+P02550); assay: Inhibition of porcine tubulin polymerization assessed as inhibition of tubulin assembly Vmax rate at 10 uM by spectrophotometric analysis; assay type: protein assay
# Sequence of Tubulin (Sus scrofa) (P02550 whole entry, looked up): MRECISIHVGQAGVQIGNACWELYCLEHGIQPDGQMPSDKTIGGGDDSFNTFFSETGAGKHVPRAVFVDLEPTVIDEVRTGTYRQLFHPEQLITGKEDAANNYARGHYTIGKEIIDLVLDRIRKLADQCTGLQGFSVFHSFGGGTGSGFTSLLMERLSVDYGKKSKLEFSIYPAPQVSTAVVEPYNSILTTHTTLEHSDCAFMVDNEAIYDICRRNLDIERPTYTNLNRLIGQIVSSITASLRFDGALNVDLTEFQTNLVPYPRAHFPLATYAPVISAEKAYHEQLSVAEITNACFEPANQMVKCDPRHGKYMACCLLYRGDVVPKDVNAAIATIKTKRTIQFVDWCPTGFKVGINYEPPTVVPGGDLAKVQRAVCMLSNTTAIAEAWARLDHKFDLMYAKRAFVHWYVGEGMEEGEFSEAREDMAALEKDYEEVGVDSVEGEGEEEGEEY
# Sequence of Tubulin (Sus scrofa) (P02554 whole entry, looked up): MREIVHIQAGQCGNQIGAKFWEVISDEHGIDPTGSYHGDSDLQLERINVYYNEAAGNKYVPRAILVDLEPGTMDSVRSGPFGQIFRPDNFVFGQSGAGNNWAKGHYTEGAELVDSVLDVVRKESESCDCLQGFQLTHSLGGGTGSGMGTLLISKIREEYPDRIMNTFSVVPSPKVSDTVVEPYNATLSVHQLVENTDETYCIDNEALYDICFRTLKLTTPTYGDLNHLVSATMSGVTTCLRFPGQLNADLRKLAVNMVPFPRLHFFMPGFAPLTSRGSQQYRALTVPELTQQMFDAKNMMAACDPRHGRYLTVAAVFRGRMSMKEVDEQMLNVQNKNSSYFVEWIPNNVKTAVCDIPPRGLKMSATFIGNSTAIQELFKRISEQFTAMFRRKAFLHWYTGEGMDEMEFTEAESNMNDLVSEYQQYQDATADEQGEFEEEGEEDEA
# In short: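 Tubulin polymerisation kit (>97% pure porcine tubulin, OD-based). Tubulin plus GTP at 37 °C with test agent at 10 μM final; 1% v/v ethanol as vehicle. A340 read every 30 s for 60 min at 37 °C. Fold change in Vmax calculated relative to vehicle; mean of three separate experiments.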
compound,measurement,setting,value
COc1ccc([C@@H]2[C@@H](Oc3ccccc3)C(=O)N2c2cc(OC)c(OC)c(OC)c2)cc1[N+](=O)[O-] (relative stereo),IC50,MCF7 [1],4.1 µM
same,Activity,MCF7 [2],5.2%
COc1cc(N2C(=O)[C@@H](Oc3ccccc3)[C@H]2c2ccc(O)cc2)cc(OC)c1OC (relative stereo),IC50,MCF7 [1],48 µM
same,Activity,MCF7 [2],0.1%
COc1cc(N2C(=O)[C@@H](Oc3ccccc3)[C@H]2c2ccc(Br)cc2)cc(OC)c1OC (relative stereo),IC50,MCF7 [1],48 µM
COc1cc(N2C(=O)[C@@H](Oc3ccccc3)[C@H]2c2cccc([N+](=O)[O-])c2)cc(OC)c1OC (relative stereo),IC50,MCF7 [1],30 µM
same,Activity,MCF7 [2],16.7%
COc1ccc([C@@H]2[C@H](Oc3ccccc3)C(=O)N2c2cc(OC)c(OC)c(OC)c2)c(N)c1O (relative stereo),IC50,MCF7 [1],19 µM
same,Activity,MCF7 [2],52%
COc1cc2c(c(OC)c1OC)-c1ccc(OC)c(=O)cc1[C@@H](NC(C)=O)CC2,Activity,MCF7 [3],Active
COc1ccc([C@@H]2[C@@H](Oc3ccccc3)C(=O)N2c2cc(OC)c(OC)c(OC)c2)cc1 (relative stereo),IC50,MCF7 [1],6.9 µM
same,Activity,MCF7 [2],7.3%
COc1cc(N2C(=O)[C@@H](Oc3ccccc3)[C@H]2c2cc(O)c(OC)c([N+](=O)[O-])c2)cc(OC)c1OC (relative stereo),IC50,MCF7 [1],69 µM
same,Activity,MCF7 [2],12.1%
COc1ccc([C@@H]2[C@H](Oc3ccccc3)C(=O)N2c2cc(OC)c(OC)c(OC)c2)cc1N,IC50,MCF7 [1],12.2 µM
same,Activity,MCF7 [2],7.7%
COc1ccc([C@@H]2[C@H](Oc3ccccc3)C(=O)N2c2cc(OC)c(OC)c(OC)c2)cc1OC (relative stereo),IC50,MCF7 [1],26 µM
same,Activity,MCF7 [2],11.2%
COc1ccc([C@@H]2[C@H](Oc3ccccc3)C(=O)N2c2cc(OC)c(OC)c(OC)c2)cc1OP(=O)(O)O (relative stereo),IC50,MCF7 [1],42 µM
COc1ccc([C@@H]2[C@@H](Oc3ccccc3)C(=O)N2c2cc(OC)c(OC)c(OC)c2)cc1NC(=O)C(C)N (relative stereo),IC50,MCF7 [1],0.23 µM
COc1ccc([C@@H]2[C@@H](Oc3ccccc3)C(=O)N2c2cc(OC)c(OC)c(OC)c2)cc1Br (relative stereo),IC50,MCF7 [1],31 µM
same,Activity,MCF7 [2],3.9%
COc1cc([N+](=O)[O-])c([C@@H]2[C@H](Oc3ccccc3)C(=O)N2c2cc(OC)c(OC)c(OC)c2)cc1O (relative stereo),IC50,MCF7 [1],59 µM
same,Activity,MCF7 [2],9.9%
COc1cc(N2C(=O)[C@@H](Oc3ccccc3)[C@H]2c2cccc(N)c2)cc(OC)c1OC (relative stereo),IC50,MCF7 [1],17 µM
same,Activity,MCF7 [2],48%
COc1cc(N2C(=O)[C@@H](Oc3ccccc3)[C@H]2c2ccc([S+](C)[O-])cc2)cc(OC)c1OC (relative stereo),IC50,MCF7 [1],20 µM
same,Activity,MCF7 [2],1.7%
COc1cc(N2C(=O)[C@@H](Oc3ccccc3)[C@H]2c2ccc(N(C)C)cc2)cc(OC)c1OC (relative stereo),IC50,MCF7 [1],31 µM
same,Activity,MCF7 [2],5.9%
same,fold change (FC),Tubulin (Sus scrofa),0
COc1cc(N2C(=O)[C@@H](Oc3ccccc3)[C@H]2c2ccc3c(c2)OCO3)cc(OC)c1OC (relative stereo),IC50,MCF7 [1],48 µM
same,Activity,MCF7 [2],8.3%
COc1cc(N2C(=O)[C@@H](Oc3ccccc3)[C@H]2c2ccc(S(C)(=O)=O)cc2)cc(OC)c1OC (relative stereo),IC50,MCF7 [1],62 µM
same,Activity,MCF7 [2],10.2%
COc1cc(N2C(=O)[C@@H](Oc3ccccc3)[C@H]2c2ccc3ccccc3c2)cc(OC)c1OC (relative stereo),IC50,MCF7 [1],282 µM
same,Activity,MCF7 [2],10.7%
COc1cc(N2C(=O)[C@@H](Oc3ccccc3)[C@H]2c2cccc(O)c2)cc(OC)c1OC (relative stereo),IC50,MCF7 [1],54 µM
same,Activity,MCF7 [2],22%
CCOC(=O)/C=C/c1ccc([C@@H]2[C@H](Oc3ccccc3)C(=O)N2c2cc(OC)c(OC)c(OC)c2)cc1 (relative stereo),IC50,MCF7 [1],87 µM
COc1cccc([C@@H]2[C@H](Oc3ccccc3)C(=O)N2c2cc(OC)c(OC)c(OC)c2)c1 (relative stereo),IC50,MCF7 [1],171 µM
same,Activity,MCF7 [2],22%
COc1cc(N2C(=O)[C@@H](Oc3ccccc3)[C@H]2c2ccc(N=[N+]=[N-])cc2)cc(OC)c1OC (relative stereo),IC50,MCF7 [1],23 µM
same,Activity,MCF7 [2],5.8%
COc1ccc([C@@H]2[C@H](Oc3ccccc3)C(=O)N2c2cc(OC)c(OC)c(OC)c2)cc1NC(=O)CCCc1ccc(N(CCCl)CCCl)cc1 (relative stereo),IC50,MCF7 [1],145 µM
same,Activity,MCF7 [2],3.2%
COc1cc(N2C(=O)[C@@H](Oc3ccccc3)[C@H]2c2ccc(O)c(O)c2)cc(OC)c1OC (relative stereo),IC50,MCF7 [1],4.5 µM
same,Activity,MCF7 [2],6%
COc1cc(N2C(=O)[C@@H](Oc3ccccc3)[C@H]2c2cc(N)c(OC)c(O)c2)cc(OC)c1OC (relative stereo),IC50,MCF7 [1],8.8 µM
same,Activity,MCF7 [2],14%
O=C(O)CCCc1ccc(N(CCCl)CCCl)cc1 [CHLORAMBUCIL],IC50,MCF7 [1],97 µM
same,Activity,MCF7 [2],8%
COc1ccc([C@@H]2[C@H](Oc3ccccc3)C(=O)N2c2cc(OC)c(OC)c(OC)c2)cc1[N+](=O)[O-] (relative stereo),IC50,MCF7 [1],69 µM
same,Activity,MCF7 [2],5.3%
COc1cc(N)c([C@@H]2[C@H](Oc3ccccc3)C(=O)N2c2cc(OC)c(OC)c(OC)c2)cc1O (relative stereo),IC50,MCF7 [1],20 µM
same,Activity,MCF7 [2],70%
COc1cc(N2C(=O)[C@@H](Oc3ccccc3)[C@H]2c2ccc(SC)cc2)cc(OC)c1OC (relative stereo),IC50,MCF7 [1],7.7 µM
same,Activity,MCF7 [2],8.1%
COc1ccc([C@@H]2[C@H](Oc3ccccc3)C(=S)N2c2cc(OC)c(OC)c(OC)c2)cc1O (relative stereo),IC50,MCF7 [1],7.5 µM
same,Activity,MCF7 [2],4.8%
COc1ccc([C@@H]2[C@H](Oc3ccccc3)C(=O)N2c2cc(OC)c(OC)c(OC)c2)cc1F (relative stereo),IC50,MCF7 [1],6.3 µM
same,Activity,MCF7 [2],70%
COc1cc([C@@H]2[C@H](Oc3ccccc3)C(=O)N2c2cc(OC)c(OC)c(OC)c2)cc(OC)c1OC (relative stereo),IC50,MCF7 [1],29 µM
same,Activity,MCF7 [2],0%
COc1cc(N2C(=O)[C@@H](Oc3ccccc3)[C@H]2c2ccc(C#N)cc2)cc(OC)c1OC (relative stereo),IC50,MCF7 [1],31.6 µM
same,Activity,MCF7 [2],4.8%
COc1ccc([C@@H]2[C@H](Oc3ccccc3)C(=O)N2c2cc(OC)c(OC)c(OC)c2)cc1NC(=O)C(C)N (relative stereo),IC50,MCF7 [1],9.2 µM
COc1ccc([C@@H]2[C@H](Oc3ccccc3)C(=O)N2c2cc(OC)c(OC)c(OC)c2)cc1OC(=O)CCCc1ccc(N(CCCl)CCCl)cc1 (relative stereo),IC50,MCF7 [1],0.41 µM
same,Activity,MCF7 [2],8%
COc1ccc([C@@H]2[C@H](Oc3ccccc3)C(=O)N2c2cc(OC)c(OC)c(OC)c2)cc1Br (relative stereo),IC50,MCF7 [1],5.1 µM
same,Activity,MCF7 [2],6.4%
COc1cc(N2C(=O)[C@@H](Oc3ccccc3)[C@H]2c2ccc(N)cc2)cc(OC)c1OC (relative stereo),IC50,MCF7 [1],160 µM
same,Activity,MCF7 [2],14.7%
COc1ccc([C@@H]2[C@H](Oc3ccccc3)C(=O)N2c2cc(OC)c(OC)c(OC)c2)cc1NC(=O)CN (relative stereo),IC50,MCF7 [1],6.5 µM
COc1ccc([C@@H]2[C@H](Oc3cc(OC)c(OC)c(OC)c3)C(=O)N2c2cc(OC)c(OC)c(OC)c2)cc1O (relative stereo),IC50,MCF7 [1],33 µM
same,Activity,MCF7 [2],10.9%
COc1cc([C@@H]2[C@H](Oc3ccccc3)C(=O)N2c2cc(OC)c(OC)c(OC)c2)ccc1O (relative stereo),IC50,MCF7 [1],32 µM
same,Activity,MCF7 [2],5.1%
COc1ccc(N2C(=O)[C@@H](Oc3ccccc3)[C@H]2c2ccc(OC)c(O)c2)cc1 (relative stereo),IC50,MCF7 [1],49 µM
same,Activity,MCF7 [2],10.4%
COc1cc(N2C(=O)[C@H](Oc3ccccc3)[C@H]2c2ccc(C#N)cc2)cc(OC)c1OC (relative stereo),IC50,MCF7 [1],168 µM
same,Activity,MCF7 [2],2.1%
same,fold change (FC),Tubulin (Sus scrofa),0
COc1ccc([C@@H]2[C@@H](Oc3ccccc3)C(=O)N2c2cc(OC)c(OC)c(OC)c2)cc1OP(=O)(O)O (relative stereo),IC50,MCF7 [1],23 µM
COc1cc(N2C(=O)[C@@H](Oc3ccccc3)[C@H]2c2ccc([N+](=O)[O-])cc2)cc(OC)c1OC (relative stereo),IC50,MCF7 [1],63 µM
same,Activity,MCF7 [2],27%
COc1ccc([C@@H]2[C@H](Oc3ccccc3)C(=O)N2c2cc(OC)c(OC)c(OC)c2)c([N+](=O)[O-])c1O (relative stereo),IC50,MCF7 [1],89 µM
same,Activity,MCF7 [2],12.7%
COc1cc(N2C(=O)[C@@H](Oc3ccccc3)[C@H]2c2cccc3ccccc23)cc(OC)c1OC (relative stereo),IC50,MCF7 [1],53 µM
same,Activity,MCF7 [2],4.6%
COc1ccc([C@@H]2[C@H](Oc3ccccc3)CN2c2cc(OC)c(OC)c(OC)c2)cc1O,IC50,MCF7 [1],3.3 µM
same,Activity,MCF7 [2],19.8%
COc1ccc([C@@H]2[C@H](Oc3ccccc3)C(=O)N2c2cc(OC)c(OC)c(OC)c2)cc1 (relative stereo),IC50,MCF7 [1],35 µM
same,Activity,MCF7 [2],6.5%
